Experimental data from ChEMBL document CHEMBL1131058, “Studies on quinazolines and 1,2,4-benzothiadiazine 1,1-dioxides. 8.1, 2 synthesis and pharmacological evaluation of tricyclic fused quinazolines and 1,2,4-benzothiadiazine 1,1-dioxides as potential alpha1-adrenoceptor antagonists” (J Med Chem, 1998).

Experiments:
[1] = biological target: Serotonin 1 (5-HT1) receptor (Rattus norvegicus) (UniProt P28564+P30940+P19327+P28565); test: Compound is evaluated for binding affinity towards 5-hydroxytryptamine 1 receptor using [3H]5-HT in rat brain cortex at 10 uM; type: tissue-based
In short: (§1)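 Radioligand competition binding was done by an outside contract lab (Pan Lab). Inhibition constants (Ki) were derived from displacement of the stated tritiated ligand. Each compound was tested at 10 µM. Where inhibition at that concentration stayed below 50%, no Ki was reported.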

[2] = biological target: T1, 5-hydroxytryptamine receptor 1A (Rattus norvegicus, UniProt P19327); test: Compound is evaluated for binding affinity towards 5-hydroxytryptamine 1A receptor using [3H]-8-OH- -DPAT in rat brain cortex; type: tissue-based
T1 sequence (P19327 whole entry): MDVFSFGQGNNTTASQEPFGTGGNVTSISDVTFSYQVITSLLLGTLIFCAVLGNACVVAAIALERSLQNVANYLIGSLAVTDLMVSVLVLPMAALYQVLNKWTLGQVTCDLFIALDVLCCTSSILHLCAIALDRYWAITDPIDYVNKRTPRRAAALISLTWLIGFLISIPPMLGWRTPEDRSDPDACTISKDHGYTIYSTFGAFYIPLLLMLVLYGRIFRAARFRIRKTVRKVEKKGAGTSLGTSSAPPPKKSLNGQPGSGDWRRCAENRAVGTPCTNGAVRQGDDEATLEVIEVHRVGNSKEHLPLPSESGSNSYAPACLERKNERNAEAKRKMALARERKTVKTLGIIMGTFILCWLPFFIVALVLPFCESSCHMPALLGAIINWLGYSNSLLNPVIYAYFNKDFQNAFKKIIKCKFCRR
In short: (§2)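 Contract radioligand competition binding. Sources: 5-HT1 and 5-HT1A in rat brain cortex; 5-HT2 and σ2 in rat brain; σ in guinea pig brain; D2, rhD2 and rhD3 in CHO cells with [³H]spiperone; H1 in guinea pig lung with [³H]pyrilamine. Inhibition constants reported; no constant given where inhibition at 10 µM was below 50%.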

[3] = biological target: Serotonin 2 (5-HT2) receptor (Rattus norvegicus, UniProt P30994+P08909+P14842); test: Compound is evaluated for binding affinity towards 5-hydroxytryptamine 2 receptor using [3H]ketanserin in rat brain; type: tissue-based; in short: as §2
[4] = biological target: T2, Alpha-1A adrenergic receptor (Rattus norvegicus, UniProt P43140); test: Displacement of [3H]prazosin from Alpha-1A adrenergic receptor of rat submaxillary gland membranes; type: cell membranes, Membrane
T2 sequence (P43140 whole entry): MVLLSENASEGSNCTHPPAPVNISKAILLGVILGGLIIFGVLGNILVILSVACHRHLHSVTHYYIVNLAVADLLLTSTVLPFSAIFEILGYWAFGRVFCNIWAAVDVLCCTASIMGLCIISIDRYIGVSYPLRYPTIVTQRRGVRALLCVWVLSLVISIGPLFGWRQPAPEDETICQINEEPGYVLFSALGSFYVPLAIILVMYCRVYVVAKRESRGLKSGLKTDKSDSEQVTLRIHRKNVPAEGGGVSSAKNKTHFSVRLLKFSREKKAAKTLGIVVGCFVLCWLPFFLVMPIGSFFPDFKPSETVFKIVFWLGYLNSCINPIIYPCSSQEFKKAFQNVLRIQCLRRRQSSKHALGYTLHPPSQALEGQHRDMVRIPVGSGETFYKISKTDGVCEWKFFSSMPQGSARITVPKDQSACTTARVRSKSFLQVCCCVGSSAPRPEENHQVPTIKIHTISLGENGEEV
In short: (§3)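 Triplicate competition binding against 0.2-0.25 nM [³H]prazosin in Tris buffer pH 7.4, 30 min at room temperature. Competitor range 0.1-200 nM. Nonspecific binding defined with 10 µM phentolamine. Reaction stopped by GF/B filtration with two cold Tris washes. Membrane protein 300-400 µg per assay. Ki calculated from the data; mean ± SEM of 3-6 experiments.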

[5] = biological target: T3, Alpha-1B adrenergic receptor (Rattus norvegicus, UniProt P15823); test: Displacement of [3H]prazosin from Alpha-1B adrenergic receptor of rat liver membrane; in short: as §3
T3 sequence (P15823 whole entry): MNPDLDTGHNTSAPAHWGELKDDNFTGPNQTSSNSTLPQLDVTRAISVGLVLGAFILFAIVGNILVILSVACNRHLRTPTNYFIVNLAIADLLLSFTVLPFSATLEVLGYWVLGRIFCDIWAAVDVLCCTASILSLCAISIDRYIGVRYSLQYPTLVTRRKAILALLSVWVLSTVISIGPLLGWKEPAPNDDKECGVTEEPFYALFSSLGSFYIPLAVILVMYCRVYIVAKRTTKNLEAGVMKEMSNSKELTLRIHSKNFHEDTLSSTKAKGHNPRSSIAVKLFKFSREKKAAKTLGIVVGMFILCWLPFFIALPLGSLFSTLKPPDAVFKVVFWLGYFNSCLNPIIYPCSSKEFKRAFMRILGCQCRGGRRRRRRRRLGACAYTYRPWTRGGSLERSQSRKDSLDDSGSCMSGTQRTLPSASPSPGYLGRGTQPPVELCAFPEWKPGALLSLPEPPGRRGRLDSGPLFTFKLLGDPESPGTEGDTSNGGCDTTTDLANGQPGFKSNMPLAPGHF

D(2) dopamine receptor [6] = biological target: T4, D(2) dopamine receptor (Homo sapiens, UniProt P14416); test: Compound is evaluated for binding affinity towards Dopamine receptor D2 using [3H]spiperone in CHO cells; type: cell-based; in short: as §2
T4 sequence (P14416 whole entry): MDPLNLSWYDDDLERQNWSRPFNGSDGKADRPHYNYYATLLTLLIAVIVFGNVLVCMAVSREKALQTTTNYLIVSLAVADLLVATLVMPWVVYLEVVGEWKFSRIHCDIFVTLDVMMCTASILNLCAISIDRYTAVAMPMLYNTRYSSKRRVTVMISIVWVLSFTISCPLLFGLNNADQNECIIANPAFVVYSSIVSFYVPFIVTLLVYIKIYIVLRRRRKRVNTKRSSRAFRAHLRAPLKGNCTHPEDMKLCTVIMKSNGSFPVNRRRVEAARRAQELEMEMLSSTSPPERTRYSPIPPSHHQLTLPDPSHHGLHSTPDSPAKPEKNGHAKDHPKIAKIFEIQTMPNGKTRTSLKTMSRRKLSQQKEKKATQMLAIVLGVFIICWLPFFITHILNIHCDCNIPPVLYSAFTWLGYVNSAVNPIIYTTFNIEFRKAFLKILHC

D(2) dopamine receptor [7] = biological target: T4, D(2) dopamine receptor; test: Compound is evaluated for binding affinity towards recombinant human Dopamine receptor D2 using [3H]spiperone in CHO cells; type: cell-based; in short: as §2
D(3) dopamine receptor [8] = biological target: T5, D(3) dopamine receptor (Homo sapiens, UniProt P35462); test: Compound is evaluated for binding affinity towards recombinant human Dopamine receptor D3 using [3H]spiperone in CHO cells; type: cell-based; in short: as §2
T5 sequence (P35462 whole entry): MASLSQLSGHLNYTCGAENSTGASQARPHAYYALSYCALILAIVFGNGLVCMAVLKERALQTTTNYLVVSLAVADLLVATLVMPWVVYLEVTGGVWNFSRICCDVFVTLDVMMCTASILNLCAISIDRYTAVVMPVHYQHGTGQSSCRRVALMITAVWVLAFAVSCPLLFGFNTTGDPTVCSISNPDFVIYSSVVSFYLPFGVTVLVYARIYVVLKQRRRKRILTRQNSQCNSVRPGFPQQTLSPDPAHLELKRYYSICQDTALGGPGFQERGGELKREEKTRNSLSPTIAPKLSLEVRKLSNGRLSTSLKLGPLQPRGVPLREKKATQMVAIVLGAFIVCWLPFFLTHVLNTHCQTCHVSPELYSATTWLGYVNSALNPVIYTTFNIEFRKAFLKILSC

Histamine H1 receptor = Histamine H1 receptor (Cavia porcellus, UniProt P31389); test: Compound is evaluated for binding affinity towards Histamine H1 receptor using [3H]pyrilamine in guinea pig lung; type: tissue-based; in short: as §2
Sequence of Histamine H1 receptor (P31389 whole entry): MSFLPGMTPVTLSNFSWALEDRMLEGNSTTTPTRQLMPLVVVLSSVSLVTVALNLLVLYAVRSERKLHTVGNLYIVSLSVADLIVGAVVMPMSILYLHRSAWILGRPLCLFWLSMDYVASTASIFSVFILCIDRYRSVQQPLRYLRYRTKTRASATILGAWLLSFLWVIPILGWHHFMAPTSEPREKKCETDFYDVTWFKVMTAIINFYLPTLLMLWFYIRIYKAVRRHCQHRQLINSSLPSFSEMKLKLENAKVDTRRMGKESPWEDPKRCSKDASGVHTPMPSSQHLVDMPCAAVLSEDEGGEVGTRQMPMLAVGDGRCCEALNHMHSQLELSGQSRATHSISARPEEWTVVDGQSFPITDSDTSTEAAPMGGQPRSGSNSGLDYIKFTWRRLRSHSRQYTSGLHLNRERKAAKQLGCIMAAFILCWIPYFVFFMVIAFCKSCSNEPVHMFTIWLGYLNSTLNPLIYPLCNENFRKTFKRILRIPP

[9] = biological target: Sodium channel alpha subunits; brain (Types I, II, III) (Rattus norvegicus) (UniProt P04775+P04774+P08104); test: Displacement of [3H]batrachotoxin from rat brain sodium channel at 10 uM; type: tissue-based; in short: as §1
Sigma 2 receptor [10] = test: (§4) Binding affinity towards Sigma 2 receptor using [3H]ifenprodil in rat brain; type: tissue-based; details: concentration not given here; in short: as §1
[11] = Selectivity ratio for binding affinity towards alpha2 and alpha-1 adrenoceptors
In short: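 Ratio of α2 Ki ([³H]clonidine binding) to α1 Ki ([³H]prazosin binding), both measured in rat cortical membrane competition assays.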

[12] = biological target: Alpha-2A adrenergic receptor (Homo sapiens) (UniProt P08913); test: Compound is evaluated for binding affinity towards Alpha-2A adrenergic receptor using [3H]MK912 at 10 uM
[13] = biological target: Alpha-2B adrenergic receptor (Homo sapiens) (UniProt P18089); test: Compound is evaluated for binding affinity towards Alpha-2B adrenergic receptor using [3H]yohimbine at 10 uM
[14] = biological target: Serotonin 1 (5-HT1) receptor (Rattus norvegicus, UniProt P28564+P30940+P19327+P28565); test: Compound is evaluated for binding affinity towards 5-hydroxytryptamine 1 receptor using [3H]5-HT in rat brain cortex; type: tissue-based; in short: as §2
D(2) dopamine receptor [15] = biological target: T4, D(2) dopamine receptor; test: Compound is evaluated for binding affinity towards Dopamine receptor D2 using [3H]spiperone in CHO cells at 10 uM; type: cell-based
D(3) dopamine receptor [16] = biological target: T5, D(3) dopamine receptor; test: Compound is evaluated for binding affinity towards recombinant human Dopamine receptor D3 using [3H]spiperone in CHO cells at 10 uM; type: cell-based
In short: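 Single-concentration screen at 10 µM in contract radioligand binding assays. Records whether inhibition of specific radioligand binding stayed below 50%.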

[17] = biological target: Sodium channel alpha subunits; brain (Types I, II, III) (Rattus norvegicus, UniProt P04775+P04774+P08104); test: Displacement of [3H]batrachotoxin from rat brain sodium channel; type: tissue-based; in short: as §1
Sigma 2 receptor [18] = test: as §4; type: tissue-based; in short: as §2
[19] = biological target: T6, Alpha-2A adrenergic receptor (Homo sapiens, UniProt P08913); test: Compound is evaluated for binding affinity towards Alpha-2A adrenergic receptor using [3H]MK912
T6 sequence (P08913 whole entry): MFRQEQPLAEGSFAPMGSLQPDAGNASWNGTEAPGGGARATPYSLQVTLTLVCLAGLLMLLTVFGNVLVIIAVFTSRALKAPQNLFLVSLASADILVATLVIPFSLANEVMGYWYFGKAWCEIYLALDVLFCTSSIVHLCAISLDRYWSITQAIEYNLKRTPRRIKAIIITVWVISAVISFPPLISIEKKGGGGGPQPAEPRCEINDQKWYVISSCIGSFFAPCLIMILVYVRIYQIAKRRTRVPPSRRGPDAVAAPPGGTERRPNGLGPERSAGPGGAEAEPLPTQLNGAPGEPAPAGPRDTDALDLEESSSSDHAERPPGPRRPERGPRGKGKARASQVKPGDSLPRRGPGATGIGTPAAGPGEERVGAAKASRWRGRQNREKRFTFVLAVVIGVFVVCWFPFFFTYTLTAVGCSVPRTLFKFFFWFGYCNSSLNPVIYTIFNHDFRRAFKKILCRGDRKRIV

[20] = biological target: T7, Alpha-2B adrenergic receptor (Homo sapiens, UniProt P18089); test: Compound is evaluated for binding affinity towards Alpha-2B adrenergic receptor using [3H]yohimbine
T7 sequence (P18089 whole entry): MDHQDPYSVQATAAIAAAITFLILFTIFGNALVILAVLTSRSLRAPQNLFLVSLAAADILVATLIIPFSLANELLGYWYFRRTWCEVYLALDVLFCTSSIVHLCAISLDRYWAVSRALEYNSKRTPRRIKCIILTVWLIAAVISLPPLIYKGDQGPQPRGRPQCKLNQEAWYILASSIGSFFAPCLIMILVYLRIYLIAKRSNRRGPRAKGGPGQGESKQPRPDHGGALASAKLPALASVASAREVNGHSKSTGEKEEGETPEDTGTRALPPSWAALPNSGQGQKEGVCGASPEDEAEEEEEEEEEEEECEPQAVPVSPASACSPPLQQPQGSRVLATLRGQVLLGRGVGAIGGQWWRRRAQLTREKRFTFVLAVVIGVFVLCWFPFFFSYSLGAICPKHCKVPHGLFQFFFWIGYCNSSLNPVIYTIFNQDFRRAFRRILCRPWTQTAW

| Compound | Ki [2] [µM] | Ki [3] [µM] | Ki [4] [µM] | Ki [5] [µM] | Ki (D(2) dopamine receptor [7]) [µM] | Ki (Histamine H1 receptor) [µM] | Ratio [11] | other results |
| --- | --- | --- | --- | --- | --- | --- | --- | --- |
| COc1ccccc1N1CCN(CC2CN=C3c4ccccc4NC(=O)N32)CC1 (stereo not drawn) | 0.155 | 0.377 | 0.00026 | 0.00067 | 0.239 | 2.32 | 2820 | inhibition [1]: < 50%; Ki (D(2) dopamine receptor [6]): 0.158 µM; Ki (D(3) dopamine receptor [8]): 0.985 µM; inhibition [9]: < 50%; inhibition (Sigma 2 receptor [10]): < 50%; inhibition [12]: < 50%; inhibition [13]: < 50% |
| COc1ccccc1N1CCN(CCn2c(=O)[nH]c3ccccc3c2=O)CC1 | 0.016 | 0.18 | 0.0005 | 0.0011 | 0.132 | 0.685 | 6400 | Ki [14]: 1.51 µM; Ki (D(2) dopamine receptor [15]): 0.032 µM; Ki (D(3) dopamine receptor [16]): 0.073 µM; Ki [17]: 3.68 µM; Ki (Sigma 2 receptor [18]): 2.5 µM; Ki [19]: 1.81 µM; Ki [20]: 0.056 µM |
